Apaf-1 inh – inhibitors of human Apaf-1 apoptosome, primary screen, biochemical, DEVD-Rh110 fluorescence, uHTS. Apoptotic protease-activating factor 1 (Homo sapiens), O14727. reconstituted apoptosome caspase-3 activity. inhibition, % at 20 µM. actives 0.71% (n = 330,000); active = inhibition of at least 40% at 20 µM;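 also: plate controls were DMSO wells for no effect and DEVD-CHO caspase inhibitor wells for full effect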
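Material: cell-free apoptosome with Apaf-1, procaspase-3 and caspase-9; Buffer or medium: Hepes pH 7.5 with detergent and BSA; Reagent: cytochrome c trigger plus (Z-DEVD)2-Rh110 caspase-3 substrate; Times: compound with Apaf-1, dATP, procaspase-3 30 min, then 50 min reaction, room temperature; Technique: Rh110 fluorescence intensity.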
SIAE inh – human SIAE inhibitors, primary screen, biochemical, fluorescence polarization, FP-Rh probe, 1536-well HTS; SIAE FP-Rh probe binding; AID 1053197, 2014; actives 0.69% (n = 370,000); inhibition, % at 9.66 µM; Sialate O-acetylesterase (Homo sapiens), Q9HAT2;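 active = inhibition above a cutoff: mean of compounds within the control limits plus 3 SD of those, cut at about 17% in these data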;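 also: 0% = plate median of compound wells and 100% = probe without SIAE protein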
GSTO1 inh – inhibitors of recombinant GSTO1, primary screen, counter-screen for RBBP9 inhibitor project, biochemical, fluorescence polarization. Glutathione S-transferase omega-1 (Homo sapiens), P78417. activity-based probe fluorescence polarization. inhibition, % at 5.96 µM. actives 1.1% (n = 300,000). AID 1974, 2009;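 active = inhibition above the campaign mean inhibition plus 3 SD, cut at about 35% in these data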;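 also: 0% = GSTO1-1 with DMSO and 100% = wells lacking GSTO1-1 enzyme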
Target sequence (P78417 whole entry, looked up): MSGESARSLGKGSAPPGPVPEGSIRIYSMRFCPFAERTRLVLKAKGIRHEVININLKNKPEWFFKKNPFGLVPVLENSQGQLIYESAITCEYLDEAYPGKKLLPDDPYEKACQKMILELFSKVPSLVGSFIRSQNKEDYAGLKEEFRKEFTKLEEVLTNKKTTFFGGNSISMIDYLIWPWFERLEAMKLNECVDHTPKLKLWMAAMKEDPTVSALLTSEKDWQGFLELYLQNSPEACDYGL
PAD4 FP inh – human PAD4 inhibitors, primary screen, biochemical, fluorescence polarization, 1536-well format; Protein-arginine deiminase type-4 (Homo sapiens), Q9UM07; recombinant PAD4, RCA probe fluorescence polarization; inhibition, % at 6.36 µM; actives 0.41% (n = 330,000);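 active = percent inhibition above a cutoff equal to the mean of all tested compounds plus 3 SD, cut at about 15% in these data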;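 also: 0% = PAD4 with RCA probe and DMSO and 100% = probe without PAD4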
TCR CD3 inh – inhibitors of human TCR-CD3 interaction, primary screen, biochemical, fluorescence, TAMRA-labeled TCR probe; T-cell receptor (TCR); inhibition, % at 9.4 µM; actives 0.37% (n = 360,000); in the data active = inhibition above about 19%;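 also: recombinant mutant TCR 2C K166C tagged with TAMRA read by polarization; 0% = receptor in buffer alone and 100% = receptor with positive control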
TDP2 absorb – human TDP2 enzyme inhibitors, primary screen, biochemical, epi absorbance, recombinant enzyme. actives 0.34% (n = 370,000). AID 720702, 2013. Tyrosyl-DNA phosphodiesterase 2 (Homo sapiens), O95551. inhibition, % at 12.8 µM. T5PNP hydrolysis, p-nitrophenol absorbance 415 nm;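 active = inhibition above the mean of all tested compounds plus 3 SD, set per campaign, cut at about 25% in these data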;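 also: 0% = DMSO with enzyme and 100% = buffer with substrate but no TDP2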
Target sequence (O95551 whole entry, looked up): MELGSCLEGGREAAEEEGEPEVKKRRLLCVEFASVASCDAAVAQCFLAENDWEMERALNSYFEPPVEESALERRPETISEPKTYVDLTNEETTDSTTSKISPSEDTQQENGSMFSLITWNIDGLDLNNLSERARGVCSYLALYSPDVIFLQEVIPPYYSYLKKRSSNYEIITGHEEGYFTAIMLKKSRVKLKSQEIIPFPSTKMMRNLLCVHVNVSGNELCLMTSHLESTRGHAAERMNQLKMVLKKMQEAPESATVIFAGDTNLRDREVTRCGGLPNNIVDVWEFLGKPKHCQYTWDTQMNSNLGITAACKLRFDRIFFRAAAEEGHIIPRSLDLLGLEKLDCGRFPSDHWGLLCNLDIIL
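Read-out basis: percent inhibition. System: recombinant human TDP2. Buffer or medium: Mg2+-containing Tris-HCl buffer, pH 7.5. Repeats: single replicate. Timing: reaction 2 h, 37 °C. Benchmarks: high control without enzyme, low control DMSO plus TDP2. Probe or stimulus: 5 mM T5PNP. Doses: 12.8 µM only. Measured by: epi absorbance of p-nitrophenol freed from T5PNP by hydrolysis.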
PAD4 confirm – human PAD4 inhibitors, confirmation, biochemical, fluorescence polarization. shares compounds with PAD4 FP inh. AID 488796, 2010. recombinant PAD4, RCA probe fluorescence polarization. actives 28% (n = 1,200). inhibition, % at 6.36 µM;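 active = mean inhibition across replicates above the hit cutoff set by the earlier primary screen, cut at about 15% in these data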;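 also: inhibitors block active-site labeling by the probe so polarization falls; 0% = PAD4 with probe and DMSO and 100% = probe without PAD4 enzyme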
The depositor's hits bear a star; nt = no result shown. This is a sample that favours compounds with a hit; in the whole collection about 2.4% have one here.

SMILES	Apaf-1 inh	SIAE inh	GSTO1 inh	PAD4 FP inh	TCR CD3 inh	TDP2 absorb	PAD4 confirm
O=c1c(N2CCOCC2)nsn1Cc1ccccc1	1.5	-3.2	-0.3	-4.0	6.9	1.1	nt
O=C(Nc1nc(=O)c2ccccc2s1)c1ccccc1	15.5	-0.2	-7.2	23.9*	-2.5	3.0	2.5
O=C(O)c1cc(S(=O)(=O)Nc2ccc3oc(=O)sc3c2)ccc1O	5.9	-2.5	59.8*	36.5*	0.6	0.2	18.7*
O=C(Oc1cccnc1)c1ccc(Cl)c(Cl)c1	0.2	-1.5	-4.1	0.8	5.8	-4.6	nt
COC(=O)c1cc(NC(=O)CSC2=NCCS2)cc(C(=O)OC)c1	-5.2	-5.6	-3.1	18.0*	-3.5	-9.6	15.4*
CN(C)S(=O)(=O)c1cccc(NC(=O)CCCc2nc3ccccc3c(=O)[nH]2)c1	0.9	7.3	-1.9	28.9*	3.7	-6.1	7.0
Cc1ccc(NC(=O)CCNS(=O)(=O)c2ccc3[nH]c(=O)oc3c2)cc1F	-10.9	-1.2	-1.2	20.9*	4.9	-6.0	4.3
O=C(CN1CCCCC1)Nc1ccc(C(F)(F)F)cc1Cl	4.5	1.5	-2.5	18.1*	-6.6	3.9	-5.5
O=[N+]([O-])c1cc(Br)c(Nc2ccccc2)c([N+](=O)[O-])c1	14.8	-2.9	13.4	18.2*	-1.1	-11.7	19.8*
CC1(OC(=O)CCc2ccccc2)C(=O)C=C2C=C(c3ccc(C#N)cc3)N(c3ccccc3)C=C2C1=O (stereo not drawn)	17.8	11.7	21.1	-10.5	-6.5	-3.7	nt
CSCCC(NS(=O)(=O)c1ccc(C)cc1)C(=O)N1CC=C(c2ccccc2)CC1 (stereo not drawn)	25.1	1.9	6.2	1.3	1.8	-0.9	nt
CN(c1ccccc1)S(=O)(=O)c1cccc(NC(=O)CSc2nncs2)c1	2.9	-2.4	11.8	-4.8	1.2	1.9	nt
Fc1ccc(-c2cc(-c3nnc4sc(Cc5cccs5)nn34)[nH]n2)cc1	nt	-13.2	nt	nt	nt	-3.8	nt
CCOc1cc(C)c(S(=O)(=O)NCCCn2ccnc2)cc1C	-0.3	3.6	10.7	-2.4	-4.6	0.5	nt
COc1ccc(Cc2nnc(Nc3ccccc3)s2)cc1Br	19.0	0.9	35.9*	83.1*	-6.2	-0.2	78.9*
CC(C)c1ccc(OCc2nc(-c3ccccn3)no2)c(Br)c1	17.4	-5.1	-4.4	20.2*	-4.4	5.3	-3.2
Cc1ccc(S(=O)(=O)Nc2ccc3oc(=O)sc3c2)c(C)c1	15.9	-13.5	14.4	21.9*	-1.4	1.0	7.4
Cn1c(=O)oc2cc(S(=O)(=O)N3CCC(C(=O)NCc4ccccc4)CC3)ccc21	-3.7	8.0	4.6	-0.1	14.1	-1.1	nt
COC(=O)c1ccc(NC(=O)CSC2=NCCN2)cc1	-13.1	2.4	2.4	18.0*	1.8	12.8	29.8*
COc1ccccc1N1C(=O)CC(Nc2ccc(N3CCOCC3)cc2)C1=O (stereo not drawn)	5.7	14.2	4.8	24.0*	-4.0	10.9	1.7
Cc1sc2ccc3sccc3c2[n+]1C	-2.6	4.0	3.8	17.2*	0.9	3.4	14.2
Cn1c(SCc2c(F)cccc2Cl)nnc1-c1cccs1	-6.7	1.4	8.2	-1.1	5.7	0.8	nt
CCC(=O)Nc1ccc(N2CCCCC2)cc1	-9.2	2.0	2.6	0.2	-7.6	3.7	nt
Cc1cc(C)c(C#N)c(Sc2ccccc2N)n1	-9.4	0.2	1.1	20.5*	6.4	4.7	52.0*
CN(C)c1c(F)cc(C(=O)NCc2ccccc2)cc1F	-1.1	1.3	-0.3	5.3	-5.2	-7.7	nt
SMILES	Apaf-1 inh	SIAE inh	GSTO1 inh	PAD4 FP inh	TCR CD3 inh	TDP2 absorb	PAD4 confirm
CCOc1ccccc1NC1c2ccccc2C(=O)N1c1ccc(C)cn1 (stereo not drawn)	14.1	1.9	-4.6	0.3	7.5	1.6	nt
CCOC(=O)C1=C(C)N=c2s/c(=C\c3ccc(OCC(=O)O)cc3)c(=O)n2C1c1ccc(OC(C)C)cc1 (stereo not drawn)	38.3	-67.3	-12.9	18.5*	6.6	5.2	3.0
C=CC[C@@H](Cc1ccc(F)cc1)C(=O)OC[C@H]1CCCN1C(=O)[C@@H](CC=C)CC(=O)N[C@@H](CO)Cc1ccccc1	28.4	-2.1	nt	3.7	-1.4	-3.4	nt
CC1(c2ccc([N+](=O)[O-])cc2)Nc2ccccc2S1 (stereo not drawn)	14.9	11.8	5.2	17.1*	6.5	2.0	2.1
Oc1oc(-c2ccco2)nc1C=Nc1cccc(Cl)c1	4.5	1.4	-6.9	4.2	4.6	-2.4	nt
S=c1[nH]nc(-c2cc(-c3ccccc3)n[nH]2)n1/N=C/c1cccc(Cl)c1	26.2	-9.2	3.9	15.5*	6.7	2.4	9.3
C(=Nc1ccc(Nc2ccccc2)cc1)c1ccc2ccccc2c1	nt	nt	34.0	24.1*	nt	nt	2.7
COc1ccc(C(=O)Nc2nnc(Cc3ccc(OC)c(OC)c3)s2)c(OC)c1	-4.7	-12.1	28.1	22.2*	-3.1	-3.3	31.6*
CCOC(=O)c1sc(=NC(=O)COc2ccccc2)n(C)c1C	-4.6	-7.3	0.8	5.5	-5.2	-6.6	nt
Cc1nnc(SC(=O)N2c3ccccc3Sc3ccccc32)s1	15.1	0.8	-26.4	33.9*	1.7	3.5	5.5
Cc1cccc(CCNC(=O)c2cccc(NC3=NC4CS(=O)(=O)CC4S3)c2)c1 (stereo not drawn)	-3.4	5.0	2.6	-8.4	-6.1	-14.1	nt
Cc1ccc(-c2csc(/C(C#N)=C/Nc3ccc4c(c3)OCCO4)n2)cc1	-8.7	3.9	-0.6	-1.5	1.9	9.6	nt
Cc1cccc(C(=O)O/N=C(\N)Cc2cccc3ccccc23)c1	12.7	nt	-2.9	34.3*	nt	nt	3.5
CCN1C=C(Cc2ccc(OC)cc2)C2=C(C1)C(c1ccc(OC)cc1)C(C#N)=C(N)O2 (stereo not drawn)	7.8	-3.7	2.9	41.7*	-8.9	0.9	3.5
Nc1[nH]c(C(=O)c2ccc(Br)cc2)c(-c2ccc(Cl)cc2Cl)c1C(=O)NCCc1c[nH]c2ccccc12	nt	12.8	nt	nt	-10.8	7.3	nt
N#CC(C#N)=C1C=C2C=C(N3CCCCC3)CCC2CC1 (stereo not drawn)	nt	nt	-26.4	49.0*	nt	nt	21.1*
CN(C)S(=O)(=O)c1ccc(C(=O)NCc2nc3ccccc3s2)cc1	10.0	-11.5	-0.9	-1.6	4.2	1.8	nt
